Converted amounts (≈) assume the structure as drawn.
Assays:
Assay type in all cases: functional
DNA gyrase = DNA gyrase (Escherichia coli, UniProt P0AES4+P0AES6); test: Inhibition of the gyrase mediated cleavage of supercoiled DNA
Klebsiella pneumoniae [1] = test: Antibacterial activity was tested in vitro against Klebsiella pneumoniae MGH-2 using standard microtitration techniques
Procedure, shortened: (§1)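 MIC (μg/mL) by standard broth microtitration, as part of a panel of six Gram-negative and five Gram-positive organisms.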

Providencia rettgeri = test: Antibacterial activity was tested in vitro against M-1771 strain of Providencia rettgeri using standard microtitration techniques
Procedure, shortened: (§2)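 Broth microtitration MIC testing against a panel of six Gram-negative and five Gram-positive bacterial strains. Values are given as MIC in μg/mL.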

Escherichia coli [2] = test: Antibacterial activity was tested in vitro against Escherichia coli Vogel using standard microtitration techniques; procedure, shortened: as §2
Pseudomonas aeruginosa = test: Antibacterial activity was tested in vitro against Pseudomonas aeruginosa UI-18 using standard microtitration techniques; procedure, shortened: as §2
Staphylococcus aureus [3] = test: Antibacterial activity was tested in vitro against Staphylococcus aureus H-288 using standard microtitration techniques; procedure, shortened: as §2
Bacteria = test: Geometric mean of MIC was determined in vitro against gram-positive strains using standard microtitration techniques
Procedure, shortened: (§3)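 Per-compound geometric means of the microtitration MICs (μg/mL), calculated separately across the Gram-negative strains and the Gram-positive strains. Pseudomonas aeruginosa is excluded from the Gram-negative mean.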

Mus musculus [4] = test: Protective dose in vivo was determined in acute, lethal systemic infections in female Charles River CD-1 mice against Streptococcus pyogenes C-203; settings: read-out: PD50
Procedure, shortened: (§4)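 Female Charles River CD-1 mice with an acute, lethal systemic infection received a single compound dose at the time of challenge. The median protective dose (PD50, mg/kg) was taken as the read-out.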

Enterococcus faecalis = test: Antibacterial activity was tested in vitro against Enterococcus faecalis MGH-2 using standard microtitration techniques; procedure, shortened: as §2
Enterobacter cloacae = test: Antibacterial activity was tested in vitro against Enterococcus cloacae MA-2646 using standard microtitration techniques; procedure, shortened: as §2
Mus musculus [5] = test: Protective dose in vivo was determined in acute, lethal systemic infections in female Charles River CD-1 mice against Escherichia coli Vogel; settings: read-out: PD50; procedure, shortened: as §4
Streptococcus pyogenes [6] = test: (§5) Antibacterial activity was tested in vitro against Streptococcus pyogenes C-203 using standard microtitration techniques; procedure, shortened: as §1
Escherichia coli [7] = test: Antibacterial activity was tested in vitro against Escherichia coli H-560 using standard microtitration techniques; procedure, shortened: as §2
Streptococcus pneumoniae = test: Antibacterial activity was tested in vitro against Streptococcus pneumoniae SV-1 using standard microtitration techniques; procedure, shortened: as §2
Staphylococcus aureus [8] = test: (§6) Antibacterial activity was tested in vitro against Staphylococcus aureus UC-76 using standard microtitration techniques; procedure, shortened: as §1
[9] = Geometric mean of MIC was determined in vitro against gram-negative strains using standard microtitration techniques; procedure, shortened: as §3
Staphylococcus aureus [10] = test: as §6; procedure, shortened: as §2; remark: listed apart in the source
Mus musculus [11] = test: Protective dose in vivo was determined in acute, lethal systemic infections in female Charles River CD-1 mice against Streptococcus pyogenes C-203; 50/45.; settings: read-out: PD50
Streptococcus pyogenes [12] = test: as §5; procedure, shortened: as §2; remark: listed apart in the source
Mus musculus [13] = test: Protective dose in vivo was determined in acute, lethal systemic infections in female Charles River CD-1 mice against Escherichia coli Vogel; 6/1.1.; settings: read-out: PD50
Klebsiella pneumoniae [14] = test: Antibacterial activity was tested in vitro against Klebsiella pneumoniae MGH-2 using standard microtitration technique; procedure, shortened: as §2

| SMILES | IC50 (DNA gyrase) [µM] | MIC (Klebsiella pneumoniae [1]) [µg/mL] | MIC (Providencia rettgeri) [µg/mL] | MIC (Escherichia coli [2]) [µg/mL] | MIC (Pseudomonas aeruginosa) [µg/mL] | MIC (Staphylococcus aureus [3]) [µg/mL] | MIC (Bacteria) [µg/mL] | ED50 (Mus musculus [4]) [mg/kg] | MIC (Enterococcus faecalis) [µg/mL] | MIC (Enterobacter cloacae) [µg/mL] | ED50 (Mus musculus [5]) [mg/kg] | MIC (Streptococcus pyogenes [6]) [µg/mL] | MIC (Escherichia coli [7]) [µg/mL] | MIC (Streptococcus pneumoniae) [µg/mL] | MIC (Staphylococcus aureus [8]) [µg/mL] | MIC [9] [µg/mL] | further results |
| --- | --- | --- | --- | --- | --- | --- | --- | --- | --- | --- | --- | --- | --- | --- | --- | --- | --- |
| O=C(O)c1cn(C2CC2)c2cc(C3=CCNCC3)c(F)cc2c1=O | 2.74 | 0.1 (≈ 0.305 µM) | 0.1 (≈ 0.305 µM) | 0.025 (≈ 0.0761 µM) | 0.8 (≈ 2.44 µM) | 0.8 (≈ 2.44 µM) | 0.46 (≈ 1.4 µM) | > 100 | 0.8 (≈ 2.44 µM) | 0.025 (≈ 0.0761 µM) | 1.7 | 0.4 (≈ 1.22 µM) | 0.013 (≈ 0.0396 µM) | 0.8 (≈ 2.44 µM) | 0.1 (≈ 0.305 µM) | 0.04 (≈ 0.122 µM) | – |
| O=C(O)c1cn(-c2ccc(F)cc2F)c2nc(N3CCNCC3)c(F)cc2c1=O | – | – | – | – | – | – | 0.2 (≈ 0.495 µM) | 2.4 | – | – | – | – | – | – | – | 0.4 (≈ 0.989 µM) | – |
| NC1C=C(c2cc3c(cc2F)c(=O)c(C(=O)O)cn3C2CC2)CC1 (stereo not given) | 8.53 | 0.2 (≈ 0.609 µM) | 0.2 (≈ 0.609 µM) | 0.1 (≈ 0.305 µM) | 0.8 (≈ 2.44 µM) | 0.8 (≈ 2.44 µM) | 0.35 (≈ 1.07 µM) | – | 0.8 (≈ 2.44 µM) | 0.1 (≈ 0.305 µM) | 5.2 | 0.2 (≈ 0.609 µM) | 0.1 (≈ 0.305 µM) | 0.4 (≈ 1.22 µM) | – | 0.13 (≈ 0.396 µM) | MIC (Staphylococcus aureus [10]): 0.1 µg/mL (≈ 0.305 µM) |
| O=C(O)c1cn(C2CC2)c2cc(N3CCNCC3)c(F)cc2c1=O [CIPROFLOXACIN] | – | – | – | – | – | – | 0.6 (≈ 1.81 µM) | > 260 | – | – | 1.2 | – | – | – | – | 0.05 (≈ 0.151 µM) | – |
| NC1CCN(c2nc3c(cc2F)c(=O)c(C(=O)O)cn3-c2ccc(F)cc2F)C1 (stereo not given) [TOSUFLOXACIN] | 7.42 | – | – | – | – | – | 0.04 (≈ 0.0989 µM) | 5.7 | – | – | 0.6 | – | – | – | – | 0.03 (≈ 0.0742 µM) | – |
| NC1CCN(c2cc3c(cc2F)c(=O)c(C(=O)O)cn3C2CC2)C1 (stereo not given) | 7.85 | – | – | – | – | – | 0.09 (≈ 0.272 µM) | 97 | – | – | 3.4 | – | – | – | – | 0.04 (≈ 0.121 µM) | – |
| NC1C=C(c2nc3c(cc2F)c(=O)c(C(=O)O)cn3-c2ccc(F)cc2F)CC1 (stereo not given) | 15.7 | 0.1 (≈ 0.249 µM) | 0.2 (≈ 0.498 µM) | 0.05 (≈ 0.125 µM) | 1.6 (≈ 3.99 µM) | 0.1 (≈ 0.249 µM) | 0.09 (≈ 0.224 µM) | – | 0.2 (≈ 0.498 µM) | 0.05 (≈ 0.125 µM) | – | – | 0.025 (≈ 0.0623 µM) | 0.1 (≈ 0.249 µM) | 0.025 (≈ 0.0623 µM) | 0.07 (≈ 0.174 µM) | ED50 (Mus musculus [11]): 50 mg/kg; MIC (Streptococcus pyogenes [12]): 0.1 µg/mL (≈ 0.249 µM); ED50 (Mus musculus [13]): 6 mg/kg |
| O=C(O)c1cn(C2CC2)c2nc(C3=CCNCC3)c(F)cc2c1=O | 11.5 | 0.05 (≈ 0.152 µM) | 0.05 (≈ 0.152 µM) | 0.013 (≈ 0.0395 µM) | 0.2 (≈ 0.607 µM) | 1.6 (≈ 4.86 µM) | 0.6 (≈ 1.82 µM) | 42 | 0.8 (≈ 2.43 µM) | 0.025 (≈ 0.0759 µM) | 0.5 | 0.4 (≈ 1.21 µM) | 0.013 (≈ 0.0395 µM) | 0.8 (≈ 2.43 µM) | 0.2 (≈ 0.607 µM) | 0.03 (≈ 0.0911 µM) | – |
| NC1CCN(c2nc3c(cc2F)c(=O)c(C(=O)O)cn3C2CC2)C1 (stereo not given) | 9.03 | – | – | – | – | – | 0.1 (≈ 0.301 µM) | 32 | – | – | 2 | – | – | – | – | 0.02 (≈ 0.0602 µM) | – |
| NC1C=C(c2nc3c(cc2F)c(=O)c(C(=O)O)cn3C2CC2)CC1 (stereo not given) | 11.5 | 0.1 (≈ 0.304 µM) | 0.1 (≈ 0.304 µM) | 0.05 (≈ 0.152 µM) | 0.8 (≈ 2.43 µM) | 0.8 (≈ 2.43 µM) | 0.35 (≈ 1.06 µM) | 50 | 0.4 (≈ 1.21 µM) | 0.05 (≈ 0.152 µM) | 1.2 | 0.4 (≈ 1.21 µM) | 0.05 (≈ 0.152 µM) | 0.4 (≈ 1.21 µM) | 0.1 (≈ 0.304 µM) | 0.07 (≈ 0.213 µM) | – |
| O=C(O)c1cn(C2CC2)c2cc(C3CCNCC3)c(F)cc2c1=O | 11.5 | – | 0.8 (≈ 2.42 µM) | 0.2 (≈ 0.605 µM) | 1.6 (≈ 4.84 µM) | 6.3 (≈ 19.1 µM) | 1.8 (≈ 5.45 µM) | – | 3.1 (≈ 9.38 µM) | 0.2 (≈ 0.605 µM) | 13.8 | 0.4 (≈ 1.21 µM) | 0.2 (≈ 0.605 µM) | 3.1 (≈ 9.38 µM) | 0.8 (≈ 2.42 µM) | 0.3 (≈ 0.908 µM) | MIC (Klebsiella pneumoniae [14]): 0.4 µg/mL (≈ 1.21 µM) |
| O=C(O)c1cn(C2CC2)c2nc(N3CCNCC3)c(F)cc2c1=O | > 75.2 | – | – | – | – | – | 1.2 (≈ 3.61 µM) | 63 | – | – | 0.7 | – | – | – | – | 0.05 (≈ 0.15 µM) | – |
| O=C(O)c1cn(-c2ccc(F)cc2F)c2nc(C3=CCNCC3)c(F)cc2c1=O | 12.5 | 0.2 (≈ 0.498 µM) | 0.4 (≈ 0.997 µM) | 0.1 (≈ 0.249 µM) | 1.6 (≈ 3.99 µM) | 0.8 (≈ 1.99 µM) | 0.53 (≈ 1.32 µM) | – | 1.6 (≈ 3.99 µM) | 0.1 (≈ 0.249 µM) | – | 0.4 (≈ 0.997 µM) | 0.1 (≈ 0.249 µM) | 0.4 (≈ 0.997 µM) | 0.2 (≈ 0.498 µM) | 0.15 (≈ 0.374 µM) | – |
